Laboratory results from ChEMBL document CHEMBL1158767, “Cytotoxic steroidal saponins from the rhizomes of Asparagus oligoclonos” (J Nat Prod, 2005).
Values after ≈ are worked out from the molar mass of the structure shown.

How the values were obtained:
Assay type in all cases: functional, cell-based
[1] = test system: SK-MEL-2; assay: Cytotoxicity against human SK-MEL-2 cells by SRB assay
In short: (§1)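 Standard sulforhodamine B assay on a panel of human tumour lines: A549 lung carcinoma, SK-OV-3 ovarian adenocarcinoma (from malignant ascites), SK-MEL-2 malignant melanoma (skin metastasis, thigh), XF-498 central nervous system tumour, and HCT 15 colon adenocarcinoma. Testing was done by an external pharmacology group.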

[2] = test system: SK-OV-3; assay: Cytotoxicity against human SKOV3 cells by SRB assay; in short: as §1
[3] = test system: HCT-15; assay: Cytotoxicity against human HCT15 cells by SRB assay; in short: as §1
[4] = test system: XF498; assay: Cytotoxicity against human XF498 cells by SRB assay; in short: as §1
[5] = test system: A549; assay: Cytotoxicity against human A549 cells by SRB assay

C[C@H]1CC[C@@]2(OC1)O[C@H]1C[C@H]3[C@@H]4CC[C@@H]5C[C@@H](O[C@@H]6O[C@H](CO)[C@@H](O)[C@H](O)[C@H]6O[C@@H]6O[C@@H](CO)[C@H](O)[C@H](O)[C@H]6O)CC[C@]5(C)[C@H]4CC[C@]3(C)[C@@]1(O)[C@@H]2C (relative stereo) [ASPAOLIGONIN A]
IC50 [1]: 2.53 mg/L (≈ 3.34 µM)
IC50 [2]: 2.66 mg/L (≈ 3.51 µM)
IC50 [3]: 2.59 mg/L (≈ 3.42 µM)
IC50 [4]: 2.84 mg/L (≈ 3.75 µM)
IC50 [5]: 2.25 mg/L (≈ 2.97 µM)

C[C@H]1CC[C@@]2(OC1)O[C@H]1C[C@H]3[C@@H]4CC[C@@H]5C[C@@H](O[C@@H]6O[C@H](CO)[C@@H](O[C@@H]7O[C@@H](C)[C@H](O)[C@@H](O)[C@H]7O)[C@H](O)[C@H]6O[C@@H]6OC[C@@H](O)[C@H](O)[C@H]6O)CC[C@]5(C)[C@H]4CC[C@]3(C)[C@@]1(O)[C@@H]2C (relative stereo) [ASPAOLIGONIN B]
IC50 [1]: 2.59 mg/L (≈ 2.97 µM)
IC50 [2]: 2.73 mg/L (≈ 3.13 µM)
IC50 [3]: 2.57 mg/L (≈ 2.94 µM)
IC50 [4]: 2.51 mg/L (≈ 2.88 µM)
IC50 [5]: 2.55 mg/L (≈ 2.92 µM)

C[C@H]1CC[C@@]2(OC1)O[C@H]1C[C@H]3[C@@H]4CC[C@@H]5C[C@@H](O[C@@H]6O[C@H](CO)[C@@H](O)[C@H](O)[C@H]6O[C@@H]6O[C@@H](CO)[C@H](O)[C@H](O)[C@H]6O)CC[C@]5(C)[C@H]4CC[C@]3(C)[C@H]1[C@@H]2C (relative stereo) [ASPARANIN A]
IC50 [1]: 2.41 mg/L (≈ 3.25 µM)
IC50 [2]: 2.43 mg/L (≈ 3.28 µM)
IC50 [3]: 2.47 mg/L (≈ 3.33 µM)
IC50 [4]: 2.56 mg/L (≈ 3.46 µM)
IC50 [5]: 2.05 mg/L (≈ 2.77 µM)

COc1cccc2c1C(=O)c1c(O)c3c(c(O)c1C2=O)C[C@@](O)(C(=O)CO)C[C@@H]3O[C@H]1C[C@H](N)[C@H](O)[C@H](C)O1 [DOXORUBICIN]
IC50 [1]: 0.03 mg/L (≈ 0.0552 µM)
IC50 [2]: 0.18 mg/L (≈ 0.331 µM)
IC50 [3]: 0.08 mg/L (≈ 0.147 µM)
IC50 [4]: 0.12 mg/L (≈ 0.221 µM)
